Key:
[1] = system: panel of cancer cell lines; assay: Proliferation of a panel of cancer cell lines; format: cell-based, human; conditions: all cell lines tested
SMARCA2 = SMARCA2 (Homo sapiens, UniProt P51531); assay: Protein degradation assay; format: cell-based; conditions: MV-4-11 cells, 1 µM compound
PBRM1 = PBRM1 (Homo sapiens, UniProt Q86U86); assay: Protein degradation assay, PBRM1 in NCI-H1568 cells; format: cell-based; conditions: read-out: DC50 PBRM1, 18 h
Outline: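 Cells seeded at 20000/well in 24-well plates and held overnight at 37 °C. Test compound added from DMSO stock (DMSO normalised), 18 h at 37 °C. Lysed 30 min on ice in 1% Triton, 350 mM KCl, 10 mM Tris pH 7.4, 10 mM DTT, benzonase, protease/phosphatase inhibitors. Target protein quantified by WES capillary electrophoresis, normalised to GAPDH. Two independent experiments.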

NCI-H1703 cells = assay: Proliferation assay; format: cell-based, human; conditions: SMARCA2/4 null cell line, 7 days
[2] = Caco-2 permeability assay; format: in vitro ADME; conditions: human, Caco-2, pH 7.2
SK-MEL-5 cells [3] = assay: Proliferation assay; format: cell-based; conditions: Homo sapiens, SK-MEL-5, 168 h, read-out: anti-proliferative IC50, SK-MEL-5
SMARCA2^BD = SMARCA2^BD (Homo sapiens, UniProt P51531); format: binding
SK-MEL-5 cells [4] = assay: Real-time apoptosis measurement; format: cell-based, human; conditions: SK-MEL-5, 0.3 µM, comparable to doxorubicin (1 µM)
[5] = system: proteome of MV-4-11 cells; assay: TMT labelling mass spectrometry proteomics in MV-4-11 cells; format: cell-based, human; conditions: 333 nM, 8 h
SMARCA4 = SMARCA4 (Homo sapiens, UniProt P51532); assay: Protein degradation assay; format: cell-based; conditions: MV-4-11 cells, 1 µM compound
Chain of SMARCA4 (P51532 whole entry): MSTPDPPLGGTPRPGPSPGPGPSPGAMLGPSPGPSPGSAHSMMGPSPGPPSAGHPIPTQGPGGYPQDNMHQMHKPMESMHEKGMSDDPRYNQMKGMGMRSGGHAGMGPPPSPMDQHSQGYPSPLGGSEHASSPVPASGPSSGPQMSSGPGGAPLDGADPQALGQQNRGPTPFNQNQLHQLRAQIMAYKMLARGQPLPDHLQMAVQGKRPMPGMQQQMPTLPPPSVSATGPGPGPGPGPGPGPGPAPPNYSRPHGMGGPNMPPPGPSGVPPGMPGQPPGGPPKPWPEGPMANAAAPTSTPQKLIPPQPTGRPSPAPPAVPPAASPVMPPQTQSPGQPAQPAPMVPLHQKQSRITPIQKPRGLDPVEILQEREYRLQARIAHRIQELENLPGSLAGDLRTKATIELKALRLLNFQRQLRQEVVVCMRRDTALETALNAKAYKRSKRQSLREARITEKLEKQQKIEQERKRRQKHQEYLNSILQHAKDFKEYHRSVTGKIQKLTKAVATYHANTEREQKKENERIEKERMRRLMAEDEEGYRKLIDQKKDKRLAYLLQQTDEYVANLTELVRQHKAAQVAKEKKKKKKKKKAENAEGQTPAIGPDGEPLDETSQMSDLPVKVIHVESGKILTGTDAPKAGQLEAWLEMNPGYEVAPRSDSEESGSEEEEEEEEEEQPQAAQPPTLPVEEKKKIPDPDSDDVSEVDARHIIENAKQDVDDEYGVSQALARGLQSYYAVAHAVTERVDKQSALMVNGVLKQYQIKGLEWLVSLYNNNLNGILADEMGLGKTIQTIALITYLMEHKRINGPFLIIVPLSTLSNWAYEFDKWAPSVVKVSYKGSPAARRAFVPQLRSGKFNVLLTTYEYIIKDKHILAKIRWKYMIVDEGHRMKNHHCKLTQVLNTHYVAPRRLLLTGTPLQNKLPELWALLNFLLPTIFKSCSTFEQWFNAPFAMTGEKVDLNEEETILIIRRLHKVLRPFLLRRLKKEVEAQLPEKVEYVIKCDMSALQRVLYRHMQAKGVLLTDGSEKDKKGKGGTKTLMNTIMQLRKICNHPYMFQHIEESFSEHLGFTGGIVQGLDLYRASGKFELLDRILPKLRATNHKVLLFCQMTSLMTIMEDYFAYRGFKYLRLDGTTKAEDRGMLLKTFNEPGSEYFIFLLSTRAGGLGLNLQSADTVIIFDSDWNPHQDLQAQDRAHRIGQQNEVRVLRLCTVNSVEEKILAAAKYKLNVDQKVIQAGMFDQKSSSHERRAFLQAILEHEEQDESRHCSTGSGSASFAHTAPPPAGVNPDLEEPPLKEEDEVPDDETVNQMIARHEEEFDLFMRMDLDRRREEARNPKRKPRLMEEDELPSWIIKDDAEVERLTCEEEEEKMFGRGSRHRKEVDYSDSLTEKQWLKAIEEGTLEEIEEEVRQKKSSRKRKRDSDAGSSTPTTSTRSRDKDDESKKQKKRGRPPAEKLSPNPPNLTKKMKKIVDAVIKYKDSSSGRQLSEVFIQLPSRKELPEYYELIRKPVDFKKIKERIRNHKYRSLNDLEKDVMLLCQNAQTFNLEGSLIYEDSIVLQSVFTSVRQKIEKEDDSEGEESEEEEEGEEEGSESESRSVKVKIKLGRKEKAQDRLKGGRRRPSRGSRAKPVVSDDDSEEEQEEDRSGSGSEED

MV-4-11 cells = assay: Proliferation assay; format: cell-based, human; conditions: read-out: anti-proliferative IC50, MV-4-11; cell viability after 7 days
[6] = system: VHL-ElonginC-ElonginB (VCB) complex; assay: Isothermal titration calorimetry; format: binding, human; conditions: ITC, VCB ± SMARCA2^BD

Chain of PBRM1 (Q86U86 whole entry): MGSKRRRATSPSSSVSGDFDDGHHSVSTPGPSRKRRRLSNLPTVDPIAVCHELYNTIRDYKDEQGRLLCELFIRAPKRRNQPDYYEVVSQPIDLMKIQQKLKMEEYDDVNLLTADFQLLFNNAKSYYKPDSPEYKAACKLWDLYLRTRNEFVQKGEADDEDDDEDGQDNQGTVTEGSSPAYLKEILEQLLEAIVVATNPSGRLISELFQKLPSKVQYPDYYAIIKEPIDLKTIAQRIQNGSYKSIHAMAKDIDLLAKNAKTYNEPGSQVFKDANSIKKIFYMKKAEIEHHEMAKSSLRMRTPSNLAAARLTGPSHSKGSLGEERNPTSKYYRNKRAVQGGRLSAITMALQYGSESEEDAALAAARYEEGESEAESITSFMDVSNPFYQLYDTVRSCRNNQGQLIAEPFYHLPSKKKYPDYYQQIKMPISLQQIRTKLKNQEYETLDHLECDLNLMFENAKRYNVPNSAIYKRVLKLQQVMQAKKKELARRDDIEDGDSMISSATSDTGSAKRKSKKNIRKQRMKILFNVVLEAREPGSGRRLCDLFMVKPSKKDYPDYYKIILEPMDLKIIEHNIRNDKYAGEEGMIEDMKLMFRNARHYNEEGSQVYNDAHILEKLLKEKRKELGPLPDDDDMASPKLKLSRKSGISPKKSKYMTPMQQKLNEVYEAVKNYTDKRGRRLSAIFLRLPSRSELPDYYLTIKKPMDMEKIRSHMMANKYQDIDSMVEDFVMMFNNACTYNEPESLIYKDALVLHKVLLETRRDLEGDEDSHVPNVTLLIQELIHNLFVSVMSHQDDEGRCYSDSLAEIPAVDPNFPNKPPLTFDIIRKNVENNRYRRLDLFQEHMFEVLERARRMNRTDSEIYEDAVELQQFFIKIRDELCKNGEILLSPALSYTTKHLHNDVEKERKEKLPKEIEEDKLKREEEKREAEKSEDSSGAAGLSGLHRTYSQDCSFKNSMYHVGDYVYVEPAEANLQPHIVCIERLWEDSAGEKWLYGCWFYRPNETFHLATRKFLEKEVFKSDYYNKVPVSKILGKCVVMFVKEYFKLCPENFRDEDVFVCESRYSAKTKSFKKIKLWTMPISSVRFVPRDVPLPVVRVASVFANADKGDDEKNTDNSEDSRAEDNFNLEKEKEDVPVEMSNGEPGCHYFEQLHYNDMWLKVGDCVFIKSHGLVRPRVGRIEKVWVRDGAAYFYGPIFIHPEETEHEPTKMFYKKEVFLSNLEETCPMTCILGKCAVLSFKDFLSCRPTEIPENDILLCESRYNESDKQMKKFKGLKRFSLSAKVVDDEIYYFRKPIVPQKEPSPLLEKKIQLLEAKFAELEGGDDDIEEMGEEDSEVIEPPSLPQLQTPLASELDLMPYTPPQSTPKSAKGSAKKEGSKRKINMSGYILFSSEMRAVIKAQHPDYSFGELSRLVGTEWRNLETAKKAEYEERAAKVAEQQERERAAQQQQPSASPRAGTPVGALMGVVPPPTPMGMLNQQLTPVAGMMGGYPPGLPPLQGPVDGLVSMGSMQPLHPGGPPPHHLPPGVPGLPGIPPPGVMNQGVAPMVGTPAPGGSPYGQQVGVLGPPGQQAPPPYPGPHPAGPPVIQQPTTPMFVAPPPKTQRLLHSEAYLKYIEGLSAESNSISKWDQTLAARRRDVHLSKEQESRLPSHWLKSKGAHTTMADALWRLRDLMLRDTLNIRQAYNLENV

Structure (SMILES) | anti-proliferative effect across cell lines tested [1] | time to half maximal degradation of SMARCA2 (SMARCA2) | DC50 (PBRM1) | anti-proliferative effect in NCI-H1703 (NCI-H1703 cells) | efflux ratio [2] | IC50 (SK-MEL-5 cells [3]) | IC50 (SMARCA2^BD) | caspase activity / apoptosis (SK-MEL-5 cells [4]) | effect on cellular proteome [5] | time to half maximal degradation of SMARCA4 (SMARCA4) | IC50 (MV-4-11 cells) | Papp B→A at 2 h [2] | cooperativity α (binary KD/ternary KD) [6]
Cc1ncsc1-c1ccc(CNC(=O)[C@@H]2C[C@@H](O)CN2C(=O)[C@@H](NC(=O)C2(F)CC2)C(C)(C)C)c(OCCOc2ccc(CN3CCN(c4cc(-c5ccccc5O)nnc4N)CC3)cc2)c1 [ACBI1, (2S,4R)-N-(2-(2-(4-((4-(3-amino-6-(2-hydroxyphenyl)pyridazin-4-yl)piperazin-1-yl)methyl)phenoxy)ethoxy)-4-(4-methylthiazol-5-yl)benzyl)-1-((S)-2-(1-fluorocyclopropane-1-carboxamido)-3,3-dimethylbutanoyl)-4-hydroxypyrrolidine-2-carboxamide] | potent anti-proliferative effects | < 2 h | 15.6 nM | no anti-proliferative effects | 1.7 | 77 nM | 770 nM | increased caspase activity | significant knockdown of SMARCA2, SMARCA4 and PBRM1 with minimal down-regulation of other proteins across the proteome | < 2 h | 29 nM | – | –
Cc1ncsc1-c1ccc(CNC(=O)[C@@H]2C[C@@H](O)CN2C(=O)[C@@H](NC(=O)C2(F)CC2)C(C)(C)C)c(OCCOCCOCCN2CCN(c3cc(-c4ccccc4O)nnc3N)CC2)c1 [PROTAC 1, (2S,4R)-N-(2-(2-(2-(2-(4-(3-amino-6-(2-hydroxyphenyl)pyridazin-4-yl)piperazin-1-yl)ethoxy)ethoxy)ethoxy)-4-(4-methylthiazol-5-yl)benzyl)-1-((S)-2-(1-fluorocyclopropane-1-carboxamido)-3,3-dimethylbutanoyl)-4-hydroxypyrrolidine-2-carboxamide] | – | – | – | – | – | – | – | – | – | – | – | 20.7 ×10⁻⁶ cm/s | 4.8
Cc1ncsc1-c1ccc(CNC(=O)[C@@H]2C[C@H](O)CN2C(=O)[C@@H](NC(=O)C2(F)CC2)C(C)(C)C)c(OCCOc2ccc(CN3CCN(c4cc(-c5ccccc5O)nnc4N)CC3)cc2)c1 [cis-ACBI1, (2S,4S)-N-(2-(2-(4-((4-(3-amino-6-(2-hydroxyphenyl)pyridazin-4-yl)piperazin-1-yl)methyl)phenoxy)ethoxy)-4-(4-methylthiazol-5-yl)benzyl)-1-((S)-2-(1-fluorocyclopropane-1-carboxamido)-3,3-dimethylbutanoyl)-4-hydroxypyrrolidine-2-carboxamide] | – | – | – | no anti-proliferative effects | – | > 10000 nM | – | – | – | – | – | – | –
